PubChem BioAssay
Active and inactive are the calls of the source.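 Rule for the calls, unless noted: active = NADPH fluorescence slope more negative than the mean of all samples by about 3 SD, 99.7% confidence; inactive = the rest.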

Legend:
[1] = inhibitors of TNFa-induced NFkB p65 translocation, primary screen, imaging, HUVEC, MLSMR starter and 10KST1 sets (AID 438;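 active = inhibition above 20% together with a positive visual image hit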;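 note: compound added about 3h40 before a 20 min TNFalpha stimulation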;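 for inhibition: signal is the nuclear over cytoplasmic p65 intensity ratio per well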); details: HUVEC TNFa-induced p65 nuclear translocation; cell count: measured here: nuclei count (cytotoxicity indicator), at 2.08 µM unless noted; inhibition: at 2 µM, stronger effect = higher value unless noted
[2] = inhibitors of E-selectin induction by TNFa, primary screen, imaging, HUVEC, immunofluorescence, MLSMR starter and 10KST1 sets (AID 487;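 active = visually confirmed hit in the image check and inhibition above 20%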;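 for inhibition: signal is fraction of cell area covered by stained E-selectin grains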;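 for nuclei count: 100% = median nuclei count of all wells on the same plate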); details: HUVEC TNFalpha-induced E-selectin immunofluorescence imaging, at 2 µM; inhibition: stronger effect = higher value; nuclei count: measured here: cell number, toxicity
[3] = DUSP6 inhibitors restoring Erk phosphorylation by chemical complementation, primary imaging in DUSP6-transfected HeLa (AID 609;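 active = compounds giving at least 50% inhibition in the cell-based MKP-3 phosphatase rescue imaging test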;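 for inhibition: phospho-Erk level distribution per well compared with pooled transfected vehicle control wells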); details: HeLa MKP-3 transfected, phospho-Erk imaging KS statistic, at 10 µM
[4] = biological target: Dual specificity protein phosphatase 6 (Homo sapiens) (UniProt Q16828); test: as above; details: HeLa MKP-3 transfected, phospho-Erk imaging KS statistic, at 10 µM, stronger effect = higher value
[5] = biological target: Voltage-gated potassium channel subunit beta-2 (Rattus norvegicus) (UniProt P62483); test: KvBeta enzyme negative modulators, primary screen, biochemical, NADPH fluorescence (AID 622;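 active = fluorescence slope higher than the sample average by over 3 SD, cut at about -0.22 in these data, passing the limit was not always enough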;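 note: slope of raw intensity against log time taken from 70 to 1610 s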); details: recombinant KvBeta, 4-cyanobenzaldehyde reduction, at 10 µM, stronger effect = higher value
[6] = biological target: Voltage-gated potassium channel subunit beta-2 (Rattus norvegicus) (UniProt P62483); test: KvBeta positive modulators, primary screen, biochemical, NADPH fluorescence (AID 623); details: Recombinant KvBeta, NADPH fluorescence decrease slope, 10 min; at 10 µM; stronger effect = lower value;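 note: fluorescence intensity change per second fitted from 20 to 320 s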
[7] = biological target: Alpha-2C adrenergic receptor (Homo sapiens) (UniProt P18825); test: modulators of alpha2C/GIRK thallium flux, primary screen, cell-based, HEK293 alpha2C/GIRK1/2 (AID 624;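 active = fluorescence slope after compound addition differing from the mean of all screened samples at 99.7% confidence, in either direction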;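 note: slope of fluorescence ratio to pre-addition baseline per second over 15 to 24 s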); details: thallium flux BTC fluorescence, at 10 µM, actives lie on both sides
[8] = inhibitors of larval lipid processing in zebrafish, primary screen, whole organism, PED6 fluorescence, gall bladder and intestine (AID 686;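 active = a full or partial loss of lipid-probe fluorescence in the fish gall bladder, intestine or both, judged by eye; inactive = no fluorescence loss, or compound toxic to the fish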;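 note: larvae 5 to 7 days old with five fish per well; signal comes from phospholipase A2 cleavage of quenched PED6 carried via bile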); details: Zebrafish larvae PED6 lipid processing, fluorescence scoring
Summary of the method: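 Incubation: overnight exposure of larvae to compound plus PED6 / Test system: live zebrafish larvae aged 5-7 days, whole organism / Amount: 5 larvae per well / Read-out basis: visual per-well fluorescence inhibition score / Signal: visual fluorescence microscopy scoring of gall bladder, gut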

[9] = inhibitors of Chlamydomonas gravitaxis, primary screen, whole organism, Chlamydomonas reinhardtii, WT vs cilia-less mutant, absorbance, 96-well (AID 463189;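 active = inhibition at or above 50% relative to wild type and mutant plate controls; inactive = inhibition below 50%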;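 note: 0% = wild type cc124 cells in DMSO and 100% = ciliumless bld1 mutant cells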); details: OD600 absorbance, 2 days, at 10 µM, stronger effect = higher value
[10] = measured here: cell density z-score
[11] = measured here: nuclear c-Myc green intensity z-score
[12] = measured here: nuclear pErk red intensity z-score, stronger effect = higher value

Chain of Voltage-gated potassium channel subunit beta-2 (Rattus norvegicus) (P62483 whole entry, looked up): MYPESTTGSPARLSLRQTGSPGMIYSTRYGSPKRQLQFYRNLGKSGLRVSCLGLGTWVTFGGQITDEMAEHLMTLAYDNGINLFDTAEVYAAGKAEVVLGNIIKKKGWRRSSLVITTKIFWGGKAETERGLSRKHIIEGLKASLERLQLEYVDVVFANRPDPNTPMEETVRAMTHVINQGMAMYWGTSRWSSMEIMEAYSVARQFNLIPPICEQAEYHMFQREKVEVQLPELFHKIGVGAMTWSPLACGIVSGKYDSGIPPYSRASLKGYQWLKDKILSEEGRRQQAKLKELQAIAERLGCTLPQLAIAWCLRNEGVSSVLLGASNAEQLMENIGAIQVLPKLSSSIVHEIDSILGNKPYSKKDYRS
Chain of Dual specificity protein phosphatase 6 (Homo sapiens) (Q16828 whole entry, looked up): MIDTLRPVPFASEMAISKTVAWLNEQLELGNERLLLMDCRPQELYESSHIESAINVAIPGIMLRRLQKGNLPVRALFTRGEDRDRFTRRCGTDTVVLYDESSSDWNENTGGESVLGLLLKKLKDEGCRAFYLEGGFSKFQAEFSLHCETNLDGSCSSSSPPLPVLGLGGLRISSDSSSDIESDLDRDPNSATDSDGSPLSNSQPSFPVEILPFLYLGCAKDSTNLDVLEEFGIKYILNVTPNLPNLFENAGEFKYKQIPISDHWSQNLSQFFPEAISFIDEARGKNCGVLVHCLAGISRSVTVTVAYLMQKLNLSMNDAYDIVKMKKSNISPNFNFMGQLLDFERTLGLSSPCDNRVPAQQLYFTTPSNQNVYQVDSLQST
Chain of Alpha-2C adrenergic receptor (Homo sapiens) (P18825 whole entry, looked up): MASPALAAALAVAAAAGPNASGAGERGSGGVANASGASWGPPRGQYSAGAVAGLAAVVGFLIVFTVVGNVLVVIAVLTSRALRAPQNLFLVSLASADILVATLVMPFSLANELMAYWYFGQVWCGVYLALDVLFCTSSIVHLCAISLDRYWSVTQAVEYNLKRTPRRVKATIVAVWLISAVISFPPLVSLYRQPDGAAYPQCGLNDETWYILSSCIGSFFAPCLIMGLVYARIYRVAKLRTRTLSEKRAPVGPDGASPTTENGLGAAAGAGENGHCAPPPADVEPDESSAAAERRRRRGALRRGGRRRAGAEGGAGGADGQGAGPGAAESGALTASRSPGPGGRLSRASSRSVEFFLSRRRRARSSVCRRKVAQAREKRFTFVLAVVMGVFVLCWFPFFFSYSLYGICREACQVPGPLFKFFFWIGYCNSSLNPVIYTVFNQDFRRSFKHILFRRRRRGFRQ

SMILES | cell count [1] | inhibition [1] | inhibition [2] | nuclei count [2] | z-score [3, 10] | z-score [3, 11] | z-score [3, 12] | inhibition [4] | fluorescence slope [5] | NADPH fluorescence slope [6] | slope [7] | outcome [8] | inhibition [9]
CC(=O)OC1N=C(c2ccccc2)c2ccccc2NC1=O (configuration not stated) | 428 | -3.5% (inactive) | 14.8% (inactive) | 88.8% | 0.0297 | -1.27 | -0.528 | 6.04% (inactive) | -0.509 (inactive) | -5.2e-06 (inactive) | 0.00675 (inactive) | inactive | 12.3% (inactive)
CCOC(=O)[C@]1(C#N)[C@@H]2C=CC(C(C)=O)=CN2[C@@H](C(N)=O)[C@@H]1c1ccsc1 | 560 | -5.3% (inactive) | -130% (inactive) | 212% | 0.77 | 0.227 | -0.321 | -2.91% (inactive) | -0.358 (inactive) | -1.4e-05 (inactive) | -0.00125 (inactive) | inactive | 13.7% (inactive)
CCOCCN1CCC(OC(C)=O)C(C)C1 (configuration not stated) | 461 | -0.9% (inactive) | -83.1% (inactive) | 115% | -0.179 | -1.35 | -0.74 | -6.86% (inactive) | -0.51 (inactive) | -0.000103 (inactive) | 0.00675 (inactive) | inactive | -15.8% (inactive)
COC(=O)C(O)(c1c[nH]c2ccccc12)C(F)(F)F (configuration not stated) | 466 | -0.7% (inactive) | -19.2% (inactive) | 112% | 0.726 | 0.429 | -1.12 | -5.26% (inactive) | -0.373 (inactive) | 1.2e-05 (inactive) | 0.00556 (inactive) | inactive | -11.1% (inactive)
O=c1[nH]c(=O)n(C2CCCCC2)c(O)c1C=NCCCn1ccnc1 | 684 | -20.4% (inactive) | -84.3% (inactive) | 153% | 1.04 | -1.34 | -0.814 | 6.04% (inactive) | -0.428 (inactive) | 6.8e-06 (inactive) | 0.00637 (inactive) | inactive | 0.521% (inactive)
O=c1[nH]c(=O)n(Cc2ccccc2)c(O)c1C=NCCN1CCNCC1 | 548 | -7.6% (inactive) | -71.4% (inactive) | 125% | -0.72 | 0.623 | -0.0503 | 7.93% (inactive) | -0.51 (inactive) | -3.8e-05 (inactive) | 0.00654 (inactive) | inactive | -6.44% (inactive)
O=c1[nH]c(=O)n(Cc2ccccc2)c(O)c1C=NCCN1CCOCC1 | 639 | -25.9% (inactive) | -59.7% (inactive) | 156% | 0.666 | -2.11 | 2.73 | 2.71% (inactive) | -0.393 (inactive) | -1.2e-06 (inactive) | 0.00558 (inactive) | inactive | 0.831% (inactive)
CCCc1nc2ccccc2c(=O)n1-c1ccccc1OC | 587 | -5.2% (inactive) | -140% (inactive) | 134% | -0.589 | -0.508 | -0.325 | -4.78% (inactive) | -0.375 (inactive) | -2e-05 (inactive) | 0.00541 (inactive) | inactive | -2.29% (inactive)
CN1CC=C2C(C#N)=C(N)C(C#N)(C#N)C(c3ccncc3)C2C1 (configuration not stated) | 568 | -17% (inactive) | 30.3% (inactive) | 179% | -0.865 | 3.38 | -0.482 | 67.6% (inactive) | -0.392 (inactive) | -5.3e-05 (inactive) | 0.00203 (inactive) | inactive | 11.3% (inactive)
